Activity calls are given as the source filed them. No cut-off for these calls is given here.
Legend:
[1] = target: T1, Transient receptor potential cation channel subfamily A member 1 (Rattus norvegicus, UniProt Q6RI86); assay: Agonist activity at rat TRPA1 channel expressed in tetracycline induced HEK293 cells assessed as increase in intracellular calcium; type: functional, cell-based
Method in brief: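 Stable HEK293 FLPTREX line carrying HA-tagged rat TRPA1 under a tetracycline-inducible promoter. Expression induced with 0.1 μg/ml tetracycline 16 h before the assay. Fura2/AM [Ca2+]i read on a multiwell fluorescence plate reader, 30,000 cells per well, 10–100 μM, n = 4 wells per concentration, EC50 derived.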

[2] = target: Transient receptor potential cation channel subfamily A member 1 (Rattus norvegicus) (UniProt Q6RI86); assay: Reversal of activation of TRPA1 channel in rat dorsal root ganglion neurons at 100 uM by calcium imaging in presence of gentamycin; type: tissue-based
Method in brief: (§1)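 Cultured rat DRG neurons, Fura2/AM ratiometric calcium imaging. HNE 100 μM-evoked [Ca2+]i rise measured with ruthenium red (1 μM), (+) camphor (1 mM), gentamycin (100 μM) or capsazepine (10 μM), each versus vehicle. n ≥ 22 cells; mean ± SEM; Bonferroni test.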

Mus musculus [3] = species: Mus musculus; assay: Induction of paw lifting in Swiss mouse; type: functional, organism-based
Method in brief: (§2)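 Male Swiss mice injected intraplantar with HNE at 15–240 nmol in 20 μl saline, then placed in a chamber. Total time licking and lifting the injected paw recorded for 5 min.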

[4] = target: Transient receptor potential cation channel subfamily A member 1 (Homo sapiens) (UniProt O75762); assay: Agonist activity at human TRPA1 channel expressed in xenopus oocytes assessed as membrane currents by two electrode voltage-clamp technique; type: functional, cell-based; conditions: Oocyte
Method in brief: (§3)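 Two-electrode voltage clamp at +70 mV holding potential on Xenopus oocytes expressing human TRPA1, with voltage ramps for current–voltage relationships. Agonist challenge followed by ruthenium red (10 μM) block; 2-aminoethyl diphenylborinate (200 μM) used as reference agonist.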

Rattus norvegicus [5] = species: Rattus norvegicus; assay: Reversal of induction of allodynia in rat in presence of camphor
Mus musculus [6] = assay: Induction of paw lifting in TRPA1-deficient intraplantarly dosed Swiss mouse at 120 nmol/paw; type: functional, organism-based
Method in brief: (§4)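 Male TRPA1-deficient mice and wild-type littermates (about 30 g) injected intraplantar with HNE 120 nmol in 20 μl 0.9% saline. Total licking/lifting time recorded for 5 min, scored blind to genotype. n = 6 per group; single-factor ANOVA.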

Mus musculus [7] = assay: Induction of paw lifting in intraplantarly dosed Swiss mouse at 120 nmol/paw; type: functional, organism-based
Method in brief: (§5)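 Male Swiss mice injected intraplantar with HNE 120 nmol in 20 μl 0.9% saline. Time spent licking and lifting the injected paw recorded for 5 min immediately after injection; vehicle controls.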

Rattus norvegicus [8] = assay: Increase in plasma extravasation in intraplantar dosed rat hind paw; type: functional, organism-based
Method in brief: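 Male Sprague–Dawley rats (250 g) given Evans Blue (30 mg/kg) into the tail vein 1 min before intraplantar HNE (60–150 nmol in 30 μl) or vehicle. Killed by exsanguination at 30 min; paw skin dye extracted in formamide 48 h at room temperature in the dark and read at 620 nm, expressed as ng/g wet tissue. SR140333 (1.6 μmol/kg i.v.) given 15 min before. n ≥ 4.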

Esophagus [9] = assay: Induction of neurogenic inflammation in rat esophagus assessed as CGRP peptide release for 20 mins; type: functional, tissue-based
Method in brief: (§6)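 Rat lumbar dorsal spinal cord or esophagus slices (≈0.4 mm), stabilized 60 min in Krebs' solution at 37°C. Agonist superfused 20 min (HNE 50 or 100 μM). Fractions collected every 10 min into ethanoic acid (final 2 N), freeze-dried, and assayed for SP- or CGRP-like immunoreactivity (fmol/g/20 min). Controls: capsaicin desensitization (10 μM, 20 min) or 2 mM EGTA. n ≥ 4 slices; mean ± SEM.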

Spinal cord [10] = assay: Induction of neurogenic inflammation in rat dorsal spinal cord assessed as substance P release for 20 mins; type: functional, tissue-based; method in brief: as §6
[11] = target: Transient receptor potential cation channel subfamily A member 1 (Rattus norvegicus) (UniProt Q6RI86); assay: Reversal of activation of TRPA1 channel in rat dorsal root ganglion neurons at 100 uM by calcium imaging in presence of camphor; type: tissue-based; method in brief: as §1
[12] = target: Transient receptor potential cation channel subfamily A member 1 (Homo sapiens) (UniProt O75762); assay: Reversal of activation of human TRPA1 channel expressed in xenopus oocytes by two electrode voltage-clamp technique in presence of ruthenium red; type: cell-based; conditions: Oocyte; method in brief: as §3
[13] = target: Transient receptor potential cation channel subfamily A member 1 (Rattus norvegicus) (UniProt Q6RI86); assay: Activation of TRPA1 channel in rat dorsal root ganglion neurons assessed as increase in intracellular calcium level at 300 uM; type: tissue-based
Method in brief: (§7)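 Cultured rat dorsal root ganglion neurons loaded with Fura2/AM. HNE bath-applied across 30–500 μM. Ratiometric calcium imaging of the rise in [Ca2+]i, with capsaicin response recorded. Dose–response curve built from n ≥ 22 cells; mean ± SEM.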

Rattus norvegicus [14] = species: Rattus norvegicus; assay: Reversal of induction of allodynia in rat in presence of gentamycin
[15] = target: Transient receptor potential cation channel subfamily A member 1 (Rattus norvegicus) (UniProt Q6RI86); assay: Activation of TRPA1 channel in rat dorsal root ganglion neurons assessed as increase in intracellular calcium level at 50 uM; type: tissue-based; method in brief: as §7
[16] = target: Transient receptor potential cation channel subfamily A member 1 (Rattus norvegicus) (UniProt Q6RI86); assay: Agonist activity at rat TRPA1 channel expressed in HEK293 cells assessed as increase in intracellular calcium; type: functional, cell-based
Method in brief: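 Stable Flp-In HEK293 line expressing C-terminally HA11-tagged rat TRPA1 under a tetracycline-inducible promoter, induced with 0.1 μg/ml tetracycline 16 h before testing. Uninduced and vector-control cells also tested. Fura2/AM [Ca2+]i read in a fluorescence plate reader, 30,000 cells per well, n = 4 wells per concentration. Concentration–response used to derive EC50.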

[17] = target: T1, Transient receptor potential cation channel subfamily A member 1; assay: Activation of TRPA1 channel in rat dorsal root ganglion neurons assessed as increase in intracellular calcium level; type: tissue-based
Method in brief: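 Rat DRG neurons in culture, loaded with Fura2/AM and read by ratiometric calcium imaging. Agonist applied in the bath at 30–500 μM, with a concentration-response used to derive the EC50. n ≥ 22 cells.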

Esophagus [18] = assay: Induction of neurogenic inflammation in rat esophagus assessed as substance P release for 20 mins; type: functional, tissue-based; method in brief: as §6
[19] = target: Transient receptor potential cation channel subfamily A member 1 (Rattus norvegicus) (UniProt Q6RI86); assay: Reversal of activation of TRPA1 channel in rat dorsal root ganglion neurons at 100 uM by calcium imaging in presence of ruthenium red; type: tissue-based; method in brief: as §1
Mus musculus [20] = species: Mus musculus; assay: Reversal of induction of paw lifting in Swiss mouse at 15 to 240 nmol/paw in presence gentamycin; type: functional, organism-based
Method in brief: (§8)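 Mouse nocifensive test: intraplantar capsaicin (0.1 nmol/20 μl, in 4% DMSO) or HNE (120 nmol/20 μl, in saline), with camphor, gentamycin or capsazepine co-injected intraplantar. Licking/lifting time recorded for 5 min; vehicle controls. Mean ± SEM; ANOVA with Bonferroni.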

Mus musculus [21] = assay: Induction of paw licking in intraplantarly dosed Swiss mouse at 120 nmol/paw; type: functional, organism-based; method in brief: as §5
Spinal cord [22] = assay: Induction of neurogenic inflammation in rat dorsal spinal cord assessed as CGRP peptide release for 20 mins; type: functional, tissue-based; method in brief: as §6
Rattus norvegicus [23] = species: Rattus norvegicus; assay: Induction of allodynia in rat
[24] = target: Transient receptor potential cation channel subfamily A member 1 (Rattus norvegicus) (UniProt Q6RI86); assay: Reversal of activation of TRPA1 channel in rat dorsal root ganglion neurons at 100 uM by calcium imaging in presence of capsazepine; type: tissue-based; method in brief: as §1
Mus musculus [25] = assay: Induction of paw licking in intraplantarly dosed TRPA1-deficient Swiss mouse at 120 nmol/paw; type: functional, organism-based; method in brief: as §4
Rattus norvegicus [26] = species: Rattus norvegicus; assay: Reversal of induction of allodynia in rat in presence of capsazepine
Mus musculus [27] = species: Mus musculus; assay: Induction of paw licking in Swiss mouse; type: functional, organism-based; method in brief: as §2
[28] = target: Transient receptor potential cation channel subfamily A member 1 (Rattus norvegicus) (UniProt Q6RI86); assay: Activity at TRPA1 channel in rat dorsal root ganglion neurons assessed as attenuation of capsaicin-induced intracellular calcium; type: tissue-based
Method in brief: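 Cultured rat DRG neurons, Fura2/AM calcium imaging. Capsaicin (0.1 μM)-evoked [Ca2+]i responses measured in the presence of TRPA1 antagonists.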

Rattus norvegicus [29] = species: Rattus norvegicus; assay: Reduction of capsaocin-induction of allodynia in rat
Mus musculus [30] = species: Mus musculus; assay: Attenuation of capsaicin-induction of paw lifting in Swiss mouse; type: functional, organism-based; method in brief: as §8
Mus musculus [31] = species: Mus musculus; assay: Inhibition of capsaicin-induction of paw lifting in Swiss mouse; type: functional, organism-based; method in brief: as §8
Esophagus [32] = assay: Induction of neurogenic inflammation in rat esophagus assessed as substance P release per 20 mins at 50 uM; type: functional
Method in brief: (§9)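 Rat lumbar dorsal spinal cord or esophagus slices (~0.4 mm), stabilized 60 min in Krebs' solution at 37°C, then superfused. Fractions collected at 10-min intervals into ethanoic acid (final 2 N), freeze-dried, reconstituted, and assayed for SP or CGRP immunoreactivity. Results in fmol/g/20 min, at least four experiments.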

Spinal cord [33] = assay: Induction of neurogenic inflammation in capsaicin desensitized rat dorsal spinal cord assessed as substance P release per 20 mins at 10 uM; type: functional
Method in brief: (§10)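 Rat lumbar dorsal spinal cord or esophagus slices (~0.4 mm), superfused in Krebs' solution at 37°C after 60 min stabilization. Tissue desensitized beforehand with 10 μM capsaicin for 20 min. Fractions collected at 10-min intervals into ethanoic acid (final 2 N), freeze-dried, and assayed for SP or CGRP immunoreactivity. Results in fmol/g/20 min, at least four experiments.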

Spinal cord [34] = assay: Induction of neurogenic inflammation in capsaicin desensitized rat dorsal spinal cord assessed as CGRP peptide release per 20 mins at 10 uM; type: functional; method in brief: as §10
Spinal cord [35] = assay: Induction of neurogenic inflammation in rat dorsal spinal cord assessed as substance P release per 20 mins at 10 uM; type: functional; method in brief: as §9
Esophagus [36] = assay: Induction of neurogenic inflammation in rat esophagus assessed as substance P release per 20 mins at 50 uM in calcium free medium; type: functional
Method in brief: (§11)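 Rat dorsal spinal cord or esophagus slices superfused in Krebs' solution at 37°C, with extracellular Ca2+ chelated by 2 mM EGTA added to the bath. Fractions collected every 10 min into ethanoic acid (final 2 N), freeze-dried, and assayed for SP or CGRP immunoreactivity. Results in fmol/g/20 min, at least four experiments.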

Spinal cord [37] = assay: Induction of neurogenic inflammation in rat dorsal spinal cord assessed as CGRP peptide release per 20 mins at 10 uM; type: functional; method in brief: as §9
Esophagus [38] = assay: Induction of neurogenic inflammation in capsaicin desensitized rat esophagus assessed as CGRP release per 20 mins at 50 uM; type: functional; method in brief: as §10
Esophagus [39] = assay: Induction of neurogenic inflammation in rat esophagus assessed as CGRP release per 20 mins at 50 uM; type: functional; method in brief: as §9
Spinal cord [40] = assay: Induction of neurogenic inflammation in rat dorsal spinal cord assessed as substance P release per 20 mins at 10 uM in calcium free medium; type: functional; method in brief: as §11
Esophagus [41] = assay: Induction of neurogenic inflammation in capsaicin desensitized rat esophagus assessed as substance P release per 20 mins at 50 uM; type: functional; method in brief: as §10
Spinal cord [42] = assay: Induction of neurogenic inflammation in rat dorsal spinal cord assessed as CGRP release per 20 mins at 10 uM in calcium free medium; type: functional; method in brief: as §11
Esophagus [43] = assay: Induction of neurogenic inflammation in rat esophagus assessed as CGRP release per 20 mins at 50 uM in calcium free medium; type: functional; method in brief: as §11

Chain of Transient receptor potential cation channel subfamily A member 1 (Rattus norvegicus) (Q6RI86 whole entry): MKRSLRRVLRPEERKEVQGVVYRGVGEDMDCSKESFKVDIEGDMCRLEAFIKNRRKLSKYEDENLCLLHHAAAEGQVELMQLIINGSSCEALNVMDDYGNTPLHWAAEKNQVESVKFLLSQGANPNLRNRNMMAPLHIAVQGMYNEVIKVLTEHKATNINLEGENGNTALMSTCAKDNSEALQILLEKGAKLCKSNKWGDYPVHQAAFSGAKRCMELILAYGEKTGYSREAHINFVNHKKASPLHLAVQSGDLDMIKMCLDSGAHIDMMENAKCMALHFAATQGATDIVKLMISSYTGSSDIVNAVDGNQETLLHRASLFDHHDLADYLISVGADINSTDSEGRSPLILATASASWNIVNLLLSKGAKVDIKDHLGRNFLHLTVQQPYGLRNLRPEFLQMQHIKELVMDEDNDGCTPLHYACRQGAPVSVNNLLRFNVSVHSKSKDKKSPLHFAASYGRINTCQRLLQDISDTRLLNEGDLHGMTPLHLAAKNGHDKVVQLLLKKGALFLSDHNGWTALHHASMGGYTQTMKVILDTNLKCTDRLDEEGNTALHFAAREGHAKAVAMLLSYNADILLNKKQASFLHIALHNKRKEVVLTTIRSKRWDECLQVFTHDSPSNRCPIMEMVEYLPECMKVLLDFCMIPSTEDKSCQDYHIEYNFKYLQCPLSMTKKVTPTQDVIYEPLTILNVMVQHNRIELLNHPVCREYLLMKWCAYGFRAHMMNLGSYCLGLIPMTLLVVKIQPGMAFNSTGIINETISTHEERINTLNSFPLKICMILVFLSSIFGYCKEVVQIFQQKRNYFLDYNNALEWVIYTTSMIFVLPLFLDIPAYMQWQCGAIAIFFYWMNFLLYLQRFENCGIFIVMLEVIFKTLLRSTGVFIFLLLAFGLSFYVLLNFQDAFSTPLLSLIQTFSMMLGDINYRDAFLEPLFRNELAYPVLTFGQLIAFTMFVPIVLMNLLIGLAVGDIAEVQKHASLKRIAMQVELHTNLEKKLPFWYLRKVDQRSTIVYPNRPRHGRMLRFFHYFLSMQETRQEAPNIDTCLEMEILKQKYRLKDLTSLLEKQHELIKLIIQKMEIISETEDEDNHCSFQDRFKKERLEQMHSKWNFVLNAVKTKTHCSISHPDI
T1 sequence (Q6RI86 whole entry): as above
Chain of Transient receptor potential cation channel subfamily A member 1 (Homo sapiens) (O75762 whole entry): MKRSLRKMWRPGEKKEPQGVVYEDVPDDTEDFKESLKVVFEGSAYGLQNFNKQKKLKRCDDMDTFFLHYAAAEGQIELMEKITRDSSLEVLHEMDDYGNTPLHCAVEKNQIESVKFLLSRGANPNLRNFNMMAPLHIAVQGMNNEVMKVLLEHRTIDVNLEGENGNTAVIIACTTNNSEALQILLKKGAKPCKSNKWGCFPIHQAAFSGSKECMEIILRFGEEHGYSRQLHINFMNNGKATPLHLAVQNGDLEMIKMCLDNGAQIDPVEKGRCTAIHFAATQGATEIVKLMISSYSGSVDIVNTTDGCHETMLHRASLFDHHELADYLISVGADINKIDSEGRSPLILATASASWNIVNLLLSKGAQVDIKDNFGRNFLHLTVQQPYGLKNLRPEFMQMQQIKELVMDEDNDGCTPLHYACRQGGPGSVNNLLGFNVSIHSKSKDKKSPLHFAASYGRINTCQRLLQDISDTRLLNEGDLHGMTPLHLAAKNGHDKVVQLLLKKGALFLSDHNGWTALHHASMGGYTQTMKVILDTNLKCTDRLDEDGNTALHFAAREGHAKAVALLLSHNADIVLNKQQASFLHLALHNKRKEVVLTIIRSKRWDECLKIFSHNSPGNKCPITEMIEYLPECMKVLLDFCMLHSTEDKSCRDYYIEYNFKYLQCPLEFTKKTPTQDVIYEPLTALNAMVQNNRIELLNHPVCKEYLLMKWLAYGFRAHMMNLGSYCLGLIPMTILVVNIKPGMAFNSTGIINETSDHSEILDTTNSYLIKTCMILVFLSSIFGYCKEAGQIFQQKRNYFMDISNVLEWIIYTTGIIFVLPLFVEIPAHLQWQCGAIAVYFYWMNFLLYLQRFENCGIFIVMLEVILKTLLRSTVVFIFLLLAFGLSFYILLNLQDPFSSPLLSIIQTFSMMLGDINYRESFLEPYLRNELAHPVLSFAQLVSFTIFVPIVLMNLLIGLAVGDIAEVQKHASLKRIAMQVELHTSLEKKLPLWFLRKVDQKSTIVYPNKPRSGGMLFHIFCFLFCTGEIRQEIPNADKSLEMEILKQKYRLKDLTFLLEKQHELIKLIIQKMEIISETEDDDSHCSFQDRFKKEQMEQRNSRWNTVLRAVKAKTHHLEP

CCCCCC(O)/C=C/C=O (stereo not drawn) [4-HYDROXYNON-2-ENAL]
EC50 [1]: 27 µM | Activity [2]: inactive | Activity (Mus musculus [3]): Dose-dependent effect | Activity [4]: Active | Activity (Rattus norvegicus [5]): inactive | Activity (Mus musculus [6]): inactive | Activity (Mus musculus [7]): Active | Activity (Rattus norvegicus [8]): Dose-dependent effect | Activity (Esophagus [9]): Active | Activity (Spinal cord [10]): Active | Activity [11]: inactive | Activity [12]: Active | Activity [13]: Active | Activity (Rattus norvegicus [14]): inactive | Activity [15]: Active | Activity [16]: inactive | EC50 [17]: 77 µM | Activity (Esophagus [18]): Active | Activity [19]: inactive | Activity (Mus musculus [20]): inactive | Activity (Mus musculus [21]): Active | Activity (Spinal cord [22]): Active | Activity (Rattus norvegicus [23]): Dose-dependent effect | Activity [24]: Active | Activity (Mus musculus [25]): inactive | Activity (Rattus norvegicus [26]): Active | Activity (Mus musculus [27]): Dose-dependent effect

Oc1cc2c(cc1O)CN(C(=S)NCCc1ccc(Cl)cc1)CCC2
Activity [28]: Active | Activity (Rattus norvegicus [29]): Active | Activity (Mus musculus [30]): Active

CC12CCC(CC1=O)C2(C)C (stereo not drawn)
Activity (Mus musculus [31]): Active

O=C/C=C/c1ccccc1 [CINNAMALDEHYDE]
Activity (Esophagus [32]): 31.5 fmol/g | Activity (Spinal cord [33]): 23.7 fmol/g | Activity (Spinal cord [34]): 63.8 fmol/g | Activity (Spinal cord [35]): 160.5 fmol/g | Activity (Esophagus [36]): 6.3 fmol/g | Activity (Spinal cord [37]): 720.4 fmol/g | Activity (Esophagus [38]): 17.8 fmol/g | Activity (Esophagus [39]): 93.2 fmol/g | Activity (Spinal cord [40]): 34.5 fmol/g | Activity (Esophagus [41]): 5.8 fmol/g | Activity (Spinal cord [42]): 118.5 fmol/g | Activity (Esophagus [43]): 19.2 fmol/g
